Assay results as given in ChEMBL document CHEMBL1782042, “Efficient microwave-assisted synthesis and antitumor activity of novel 4,4'-methylenebis[2-(3-aryl-4,5-dihydro-1H-pyrazol-5-yl)phenols]” (Eur J Med Chem, 2011).

Key:
NCI-H460 [1] = test: Cytotoxicity against human NCI-H460 cells; type: cell-based
Procedure, shortened: (§1)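 NCI 60 human tumour cell line screen, second stage at five concentrations (100, 10, 1.0, 0.1 and 0.01 μM). Continuous drug exposure for 48 h, with cell growth estimated by sulforhodamine B protein staining. GI50 is the drug concentration giving a 50% reduction in net protein increase relative to control cells over the incubation.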

COLO 205 [2] = test: Cytotoxicity against human COLO205 cells; type: cell-based; procedure, shortened: as §1
HCC 2998 [3] = test: Cytotoxicity against human HCC2998 cells; type: cell-based; procedure, shortened: as §1
HCT-116 [4] = test: Cytotoxicity against human HCT116 cells; type: cell-based; procedure, shortened: as §1
HCT-15 = test: Cytotoxicity against human HCT15 cells; type: cell-based; procedure, shortened: as §1
SW-620 = test: Cytotoxicity against human SW620 cells; type: cell-based
Procedure, shortened: (§2)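 NCI 60 human tumour cell line screen; five concentration levels (100, 10, 1.0, 0.1 and 0.01 μM), 48 h continuous drug exposure. Cell growth estimated by sulforhodamine B (SRB) protein staining. GI50 taken as the drug concentration giving a 50% reduction in net protein increase relative to control cells over the incubation.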

SF-295 = test: Cytotoxicity against human SF295 cells; type: cell-based; procedure, shortened: as §1
SF-539 = test: Cytotoxicity against human SF539 cells; type: cell-based; procedure, shortened: as §1
SNB-19 = test: Cytotoxicity against human SNB19 cells; type: cell-based; procedure, shortened: as §2
HL-60(TB) [5] = test: Anticancer activity against human HL-60(TB) cells after 48 hrs by sulforhodamine B assay; type: functional; conditions: HL-60, 48 h; procedure, shortened: as §1
Malme-3M [6] = test: Cytotoxicity against human MALME-3M cells; type: cell-based; procedure, shortened: as §1
M14 = test: Cytotoxicity against human M14 cells; type: cell-based; procedure, shortened: as §1
MDA-MB-435 = test: Cytotoxicity against human MDA-MB-435 cells; type: cell-based; procedure, shortened: as §1
SK-MEL-2 [7] = test: Cytotoxicity against human SK-MEL-2 cells; type: cell-based; procedure, shortened: as §1
SK-MEL-28 [8] = test: Cytotoxicity against human SK-MEL-28 cells; type: cell-based; procedure, shortened: as §1
SK-MEL-5 = test: Cytotoxicity against human SK-MEL-5 cells; type: cell-based; procedure, shortened: as §1
OVCAR-4 [9] = test: Cytotoxicity against human OVCAR4 cells; type: cell-based; procedure, shortened: as §1
NCI/ADR-RES [10] = test: Cytotoxicity against human NCI/ADR-RES cells; type: cell-based; procedure, shortened: as §1
A498 [11] = test: Cytotoxicity against human A498 cells; type: cell-based; procedure, shortened: as §1
CAKI-1 = test: Cytotoxicity against human Caki1 cells; type: cell-based; procedure, shortened: as §1
SN12C = test: Cytotoxicity against human SN12C cells; type: cell-based; procedure, shortened: as §2
EKVX = test: Anticancer activity against human EKVX cells after 48 hrs by sulforhodamine B assay; type: functional
Procedure, shortened: (§3)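 NCI 60-cell-line in vitro screen, second stage: five concentration levels (100, 10, 1.0, 0.1 and 0.01 μM) with 48 h continuous drug exposure. Cell growth was estimated by sulforhodamine B protein staining. GI50 is the drug concentration that gives a 50% reduction in net protein increase relative to control cells over the incubation.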

HOP-62 [12] = test: Anticancer activity against human HOP62 cells after 48 hrs by sulforhodamine B assay; type: functional; conditions: HOP-62, 48 h; procedure, shortened: as §3
NCI-H23 = test: Anticancer activity against human NCI-H23 cells after 48 hrs by sulforhodamine B assay; type: functional; conditions: NCI-H23, 48 h; procedure, shortened: as §3
NCI-H460 [13] = test: Anticancer activity against human NCI-H460 cells after 48 hrs by sulforhodamine B assay; type: functional; conditions: NCI-H460, 48 h; procedure, shortened: as §3
COLO 205 [14] = test: Anticancer activity against human COLO205 cells after 48 hrs by sulforhodamine B assay; type: functional; conditions: COLO 205, 48 h; procedure, shortened: as §3
HCC 2998 [15] = test: Anticancer activity against human HCC2998 cells after 48 hrs by sulforhodamine B assay; type: functional; conditions: HCC 2998, 48 h; procedure, shortened: as §3
HCT-116 [16] = test: Anticancer activity against human HCT116 cells after 48 hrs by sulforhodamine B assay; type: functional; conditions: HCT-116, 48 h; procedure, shortened: as §3
HT-29 = test: Anticancer activity against human HT-29 cells after 48 hrs by sulforhodamine B assay; type: functional; conditions: HT-29, 48 h; procedure, shortened: as §3
KM12 = test: Anticancer activity against human KM12 cells after 48 hrs by sulforhodamine B assay; type: functional; conditions: KM12, 48 h; procedure, shortened: as §3
DU-145 [17] = test: Cytotoxicity against human DU145 cells; type: cell-based; procedure, shortened: as §1
Hs-578T = test: Cytotoxicity against human Hs578T cells; type: cell-based; procedure, shortened: as §1
T47D = test: Cytotoxicity against human T47D cells; type: cell-based; procedure, shortened: as §2
SNB-75 = test: Anticancer activity against human SNB75 cells after 48 hrs by sulforhodamine B assay; type: functional; conditions: SNB-75, 48 h
Procedure, shortened: (§4)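 NCI 60-cell-line screen, second stage. Five concentration levels (100, 10, 1.0, 0.1 and 0.01 μM), 48 h continuous drug exposure. Cell growth was estimated by sulforhodamine B protein staining. GI50 is the concentration giving a 50% reduction in net protein increase relative to control cells over the drug incubation. Compounds entered this stage after an earlier single-dose screen.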

LOX IMVI = test: Anticancer activity against human LOXIMVI cells after 48 hrs by sulforhodamine B assay; type: functional; procedure, shortened: as §3
Malme-3M [18] = test: Anticancer activity against human MALME-3M cells after 48 hrs by sulforhodamine B assay; type: functional; procedure, shortened: as §3
SK-MEL-2 [19] = test: Anticancer activity against human SK-MEL-2 cells after 48 hrs by sulforhodamine B assay; type: functional; conditions: SK-MEL-2, 48 h; procedure, shortened: as §3
SK-MEL-28 [20] = test: Anticancer activity against human SK-MEL-28 cells after 48 hrs by sulforhodamine B assay; type: functional; conditions: SK-MEL-28, 48 h; procedure, shortened: as §3
UACC-257 = test: Anticancer activity against human UACC257 cells after 48 hrs by sulforhodamine B assay; type: functional; conditions: UACC-257, 48 h; procedure, shortened: as §4
IGROV-1 = test: Anticancer activity against human IGROV1 cells after 48 hrs by sulforhodamine B assay; type: functional; conditions: IGROV-1, 48 h; procedure, shortened: as §3
OVCAR-4 [21] = test: Anticancer activity against human OVCAR4 cells after 48 hrs by sulforhodamine B assay; type: functional; conditions: OVCAR-4, 48 h; procedure, shortened: as §3
OVCAR-8 = test: Anticancer activity against human OVCAR8 cells after 48 hrs by sulforhodamine B assay; type: functional; conditions: OVCAR-8, 48 h; procedure, shortened: as §3
NCI/ADR-RES [22] = test: Anticancer activity against human NCI/ADR-RES cells after 48 hrs by sulforhodamine B assay; type: functional; procedure, shortened: as §3
SK-OV-3 = test: Anticancer activity against human SKOV3 cells after 48 hrs by sulforhodamine B assay; type: functional; conditions: SK-OV-3, 48 h; procedure, shortened: as §3
786-0 = test: Anticancer activity against human 786-0 cells after 48 hrs by sulforhodamine B assay; type: functional; conditions: 786-0, 48 h; procedure, shortened: as §3
A498 [23] = test: Anticancer activity against human A498 cells after 48 hrs by sulforhodamine B assay; type: functional; conditions: A498, 48 h; procedure, shortened: as §3
DU-145 [24] = test: Anticancer activity against human DU145 cells after 48 hrs by sulforhodamine B assay; type: functional; conditions: DU-145, 48 h; procedure, shortened: as §3
MCF7 = test: Anticancer activity against human MCF7 cells after 48 hrs by sulforhodamine B assay; type: functional; conditions: MCF7, 48 h; procedure, shortened: as §3
BT-549 = test: Anticancer activity against human BT549 cells after 48 hrs by sulforhodamine B assay; type: functional; conditions: BT-549, 48 h; procedure, shortened: as §3
HL-60(TB) [25] = test: Cytotoxicity against human HL-60(TB) cells; type: cell-based; procedure, shortened: as §1
K562 = test: Cytotoxicity against human K562 cells; type: cell-based; procedure, shortened: as §1
MOLT-4 = test: Cytotoxicity against human MOLT4 cells; type: cell-based; procedure, shortened: as §1
SR = test: Cytotoxicity against human SR cells; type: cell-based; procedure, shortened: as §2
HOP-62 [26] = test: Cytotoxicity against human HOP62 cells; type: cell-based; procedure, shortened: as §1

SMILES: Oc1ccc(Cc2ccc(O)c(C3CC(c4ccc(Cl)cc4)=NN3)c2)cc1C1CC(c2ccc(Cl)cc2)=NN1 (centres undefined)
- LC50 (NCI-H460 [1]): > 100 µM
- LC50 (COLO 205 [2]): > 100 µM
- LC50 (HCC 2998 [3]): > 100 µM
- LC50 (HCT-116 [4]): > 100 µM
- LC50 (HCT-15): > 100 µM
- LC50 (SW-620): > 100 µM
- LC50 (SF-295): > 100 µM
- LC50 (SF-539): > 100 µM
- LC50 (SNB-19): > 100 µM
- GI50 (HL-60(TB) [5]): 2.66 µM
- LC50 (Malme-3M [6]): > 100 µM
- LC50 (M14): > 100 µM
- LC50 (MDA-MB-435): > 100 µM
- LC50 (SK-MEL-2 [7]): 85.5 µM
- LC50 (SK-MEL-28 [8]): > 100 µM
- LC50 (SK-MEL-5): 36.7 µM
- LC50 (OVCAR-4 [9]): > 100 µM
- LC50 (NCI/ADR-RES [10]): > 100 µM
- LC50 (A498 [11]): > 100 µM
- LC50 (CAKI-1): > 100 µM
- LC50 (SN12C): > 100 µM
- GI50 (EKVX): 2.77 µM
- GI50 (HOP-62 [12]): 4.16 µM
- GI50 (NCI-H23): 3.3 µM
- GI50 (NCI-H460 [13]): 2.15 µM
- GI50 (COLO 205 [14]): 5.44 µM
- GI50 (HCC 2998 [15]): 4.88 µM
- GI50 (HCT-116 [16]): 1.85 µM
- GI50 (HT-29): 7.25 µM
- GI50 (KM12): 3.09 µM
- LC50 (DU-145 [17]): > 100 µM
- LC50 (Hs-578T): > 100 µM
- LC50 (T47D): > 100 µM
- GI50 (SNB-75): 4.26 µM
- GI50 (LOX IMVI): 1.82 µM
- GI50 (Malme-3M [18]): 5.08 µM
- GI50 (SK-MEL-2 [19]): 3.23 µM
- GI50 (SK-MEL-28 [20]): 9.84 µM
- GI50 (UACC-257): 2.56 µM
- GI50 (IGROV-1): 4.11 µM
- GI50 (OVCAR-4 [21]): 3.54 µM
- GI50 (OVCAR-8): 2.46 µM
- GI50 (NCI/ADR-RES [22]): 2.24 µM
- GI50 (SK-OV-3): 4.43 µM
- GI50 (786-0): 3.81 µM
- GI50 (A498 [23]): 5.37 µM
- GI50 (DU-145 [24]): 3.46 µM
- GI50 (MCF7): 3.04 µM
- GI50 (BT-549): 4.78 µM
- LC50 (HL-60(TB) [25]): > 100 µM
- LC50 (K562): > 100 µM
- LC50 (MOLT-4): > 100 µM
- LC50 (SR): > 100 µM
- LC50 (HOP-62 [26]): > 100 µM
